According to paper PMC6233868 (Journal of nuclear medicine : official publication, Society …, 2016):
“Also recorded” adds a separate entry of the source. Read-outs that look alike come from different tables or passages of the source.

What was measured:
hNIS [1] = target: T1, hNIS (Homo sapiens, UniProt Q92911); assay type: cell-based
T1 sequence (Q92911 1-643): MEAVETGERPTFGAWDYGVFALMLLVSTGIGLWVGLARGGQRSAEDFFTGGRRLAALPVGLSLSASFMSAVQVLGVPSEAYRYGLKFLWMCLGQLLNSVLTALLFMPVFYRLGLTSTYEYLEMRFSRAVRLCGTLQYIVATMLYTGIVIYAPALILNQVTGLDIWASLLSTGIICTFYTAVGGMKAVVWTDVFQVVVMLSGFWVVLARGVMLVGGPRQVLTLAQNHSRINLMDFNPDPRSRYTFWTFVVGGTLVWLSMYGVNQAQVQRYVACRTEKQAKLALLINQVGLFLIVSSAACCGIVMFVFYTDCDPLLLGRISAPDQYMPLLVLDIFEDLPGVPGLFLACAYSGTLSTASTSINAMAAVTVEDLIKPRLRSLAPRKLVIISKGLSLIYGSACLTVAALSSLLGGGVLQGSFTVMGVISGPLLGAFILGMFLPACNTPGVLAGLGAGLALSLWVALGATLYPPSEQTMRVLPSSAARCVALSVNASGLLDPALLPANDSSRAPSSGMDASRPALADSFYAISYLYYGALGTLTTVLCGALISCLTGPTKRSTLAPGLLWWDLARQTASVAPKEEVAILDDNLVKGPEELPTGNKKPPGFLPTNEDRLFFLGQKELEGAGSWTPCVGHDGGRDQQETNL

NIS = conditions: read-out: IC50 for inhibition of [124I]I- uptake; cited from earlier work
mouse thyroid = conditions: in vivo; cited from earlier work
hNIS [2] = target: T1, hNIS; assay type: cell-based; conditions: read-out: IC50, inhibition of [18F]SO3F- uptake; HCT116-C19 cells
hNIS [3] = target: T1, hNIS; assay type: cell-based; remark: listed apart in the source
[4] = PET/CT imaging biodistribution in Balb/c mice; assay type: in vivo, mouse
Method in brief: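 Female Balb/c mice (4-8 weeks) received NaClO4 (250 mg/kg i.p. in 0.9% NaCl) or an equal volume of saline 1 h before scanning. Dynamic PET ran for 2 h from <1 min after radiotracer injection, followed by CT. Data were corrected and binned into 5 min then 30 min frames. Manual ROIs were drawn at a 10% max-count threshold and reported as %ID (whole body minus tail) and %ID/g.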

[5] = human serum stability by TLC
[6] = ex vivo biodistribution in Balb/c mice; design: species or system mouse; conditions: 2.25 h post-injection
Method in brief: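 Female Balb/c mice (4-8 weeks) were pretreated 1 h before the radiotracer with NaClO4 (250 mg/kg i.p. in 0.9% NaCl) or with a saline sham. After the 2 h PET scan, mice were culled by cervical dislocation at 2.25 h post-injection. Thyroid was dissected under a microscope. Tissues were weighed and gamma-counted, giving %ID/g; n = 3, SD.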

HCT116 cells = experiment: [18F]SO3F- uptake in hNIS-negative parental HCT116 cells; assay type: cell-based, human; conditions: presence or absence of NaClO4
[7] = stability of formulated tracer; assay type: physicochemical
[8] = read-out: IC50, inhibition of [99mTc]TcO4- uptake via hNIS
[9] = read-out: IC50, inhibition of anion uptake via hNIS
[10] = normal mice, PET time-activity curves

F[B-](F)(F)F [BF4^-, tetrafluoroborate]
IC50 (hNIS [1]; [8]): 290 to 4500 nM

[O-][Cl+3]([O-])([O-])O [ClO4^-, perchlorate]
IC50 (NIS): 100 nM

I [I^-, iodide]
IC50 (hNIS [1]; [8]): 2700 to 4700 nM
IC50 (hNIS [1]; [9]): > 2700 nM

O=S(=O)(O)F [SO3F^-, fluorosulfate]
inhibition of radioiodide uptake in mouse thyroid (mouse thyroid): inhibit radioiodide uptake
IC50 (hNIS [2]): 1600 nM
IC50 (hNIS [1]; [8]): 550 to 560 nM
IC50 (hNIS [1]; [9]): 560 nM

[O]=[Tc](=[O])(=[O])[OH] [TcO4^-, pertechnetate]
IC50 (hNIS [1]; [8]): 70 nM

O=S(=O)(O)F [[^18F]SO3F^-] [[^18F]Fluorosulfate]
uptake of radiotracer in HCT116-C19 cells (hNIS [3]): Specific, blockable hNIS-mediated uptake; also recorded: Significant uptake
uptake of radiotracer in HCT116-C19 cells with NaClO4 (hNIS [3]): blocked
bone %ID/g relative to that in thyroid ([4]; 30 min): < 1%
time of maximum thyroid uptake ([4]; PET, normal mice): 30 min
salivary gland uptake (PET) ([4]; normal mice, 30 min): 32 ± 9 %ID/g
thyroid uptake (PET) ([4]; normal mice, 30 min): 563 ± 140 %ID/g
bone uptake (PET) ([4]; normal mice, 60 min): 3 ± 1 %ID/g
stomach uptake (PET) ([4]; normal mice, 90 min): 68 ± 21 %ID/g
time at which stomach uptake reaches a plateau [4, 10]: around 90 min
time at which thyroid and salivary gland uptake reaches a plateau [4, 10]: 30 to 45 min
RCP after incubation with human serum ([5]; 4 h, TLC of supernatant after ethanol protein precipitation): > 95%
radioactivity associated with the protein pellet ([5]; human serum, ethanol precipitation): no significant radioactivity
bladder radioactivity (ex vivo) [6]: 15 ± 14 %ID/g
bone uptake (ex vivo) [6]: 17 ± 3 %ID/g
bone uptake (ex vivo) with perchlorate ([6]; mice administered NaClO4): not blocked
salivary gland uptake (ex vivo) with NaClO4 ([6]; mice administered NaClO4): 2.6 ± 1.7 %ID/g
stomach uptake (ex vivo) with NaClO4 ([6]; mice administered NaClO4): 3.0 ± 1.7 %ID/g
thyroid uptake (ex vivo) with NaClO4 ([6]; mice administered NaClO4): 4.3 ± 4.6 %ID/g
salivary gland uptake (ex vivo) ([6]; without NaClO4): 18 ± 4 %ID/g
stomach uptake (ex vivo) ([6]; without NaClO4): 59 ± 10 %ID/g
thyroid uptake (ex vivo) ([6]; without NaClO4): 144 ± 71 %ID/g
uptake of radiotracer in parental HCT116 cells (HCT116 cells): No uptake; also recorded: absent
RCP after standing ([7]; formulated tracer, room temperature, 4 h, IC and TLC): > 95%
RCP under acidic conditions ([7]; pH 3.0, 4 h): similarly constant
